Bioassay records deposited in PubChem BioAssay by several laboratories.
M18AAP inhibitor – blocks P. falciparum M18 aspartyl aminopeptidase; recombinant PfM18AAP, H-Glu-NHMec fluorogenic cleavage; inhibition, % at 7.35 µM; 1.2% of 290,000 active; AID 1822;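 active means inhibition above the campaign mean inhibition over all tested compounds plus 3 SD, cut at about 28% in these data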
CHOP inhibitor – CHOP inhibition in unfolded protein response. CHO-K1 CHOP-promoter luciferase, tunicamycin-induced, 15-18 h. inhibition, % at 10 µM. 3.8% of 220,000 active. AID 2732;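 active means compounds that reduced the stress-induced luciferase reporter signal by more than about 70% of percent inhibition, limit read from the data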
XBP1 UPR activ – activators of adaptive arm of unfolded protein response (XBP1). 0.33% of 330,000 active. CHO-XBP1 luciferase reporter, IRE1-XBP1 UPR activation, luminescence; percent of tunicamycin response, DMSO as zero. activation, % at 20 µM;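 active means versus positive control, 20 µM dose yields 30% or more activation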
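Assay system: CHO-XBP1 luciferase reporter cells; Schedule: 6 h treatment, 37 °C; Detection: glow luminescence from Steady-Glo reagent; Benchmarks: high control tunicamycin 10 µg/mL final, low control DMSO vehicle only.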
CHOP UPR activ – apoptotic UPR (CHOP) activation. AID 449763. CHO-CHOP luciferase reporter, luminescence; percent of tunicamycin response over DMSO baseline. activation, % at 10 µM. 0.34% of 330,000 active;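 active means at 10 µM dose, activation of 40% or more, normalized to positive control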
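Test system: CHO-CHOP cells, stable luciferase reporter of PERK-eIF2a-CHOP signalling | Quantity: 500 CHO-CHOP cells per well | Buffer or medium: F12 plus 10% serum | Compound dosing: 10 µM single point, 0.5% DMSO | Schedule: 6 h compound treatment, 37 °C | Signal: Luciferase luminescence | Control set: Tunicamycin high control, DMSO low control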
NS3 helicase inh – inhibitors of Hepatitis C virus NS3 helicase. AID 1800. 0.56% of 290,000 active. NS3 helicase DNA unwinding, Cy5 molecular beacon fluorescence. inhibition, % at 10.9 µM;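 active means inhibition above the mean of all tested compounds plus 3 SD, set per campaign, cut at about 35% in these data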
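System: HCV NS3 helicase fragment; control set: DMSO and thioflavine S; technique: Cy5 fluorescence at 0 and 60 min, beacon hairpin quenching; reagent: beacon DNA duplex substrate plus ATP; replicates: singlicate; schedule: 1 h reaction at 25 °C, ATP-initiated; medium: MOPS buffer pH 6.5 with MgCl2, DTT, Tween20, BSA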
p97 ATPase inh – blocks human p97 ATPase activity. P55072. recombinant p97 ATPase, Kinase-Glo ATP luminescence, 3 h. inhibition, % at 8 µM. 0.42% of 220,000 active. AID 1481; in the data active means inhibition above about 15%
Target sequence (P55072 whole entry, looked up): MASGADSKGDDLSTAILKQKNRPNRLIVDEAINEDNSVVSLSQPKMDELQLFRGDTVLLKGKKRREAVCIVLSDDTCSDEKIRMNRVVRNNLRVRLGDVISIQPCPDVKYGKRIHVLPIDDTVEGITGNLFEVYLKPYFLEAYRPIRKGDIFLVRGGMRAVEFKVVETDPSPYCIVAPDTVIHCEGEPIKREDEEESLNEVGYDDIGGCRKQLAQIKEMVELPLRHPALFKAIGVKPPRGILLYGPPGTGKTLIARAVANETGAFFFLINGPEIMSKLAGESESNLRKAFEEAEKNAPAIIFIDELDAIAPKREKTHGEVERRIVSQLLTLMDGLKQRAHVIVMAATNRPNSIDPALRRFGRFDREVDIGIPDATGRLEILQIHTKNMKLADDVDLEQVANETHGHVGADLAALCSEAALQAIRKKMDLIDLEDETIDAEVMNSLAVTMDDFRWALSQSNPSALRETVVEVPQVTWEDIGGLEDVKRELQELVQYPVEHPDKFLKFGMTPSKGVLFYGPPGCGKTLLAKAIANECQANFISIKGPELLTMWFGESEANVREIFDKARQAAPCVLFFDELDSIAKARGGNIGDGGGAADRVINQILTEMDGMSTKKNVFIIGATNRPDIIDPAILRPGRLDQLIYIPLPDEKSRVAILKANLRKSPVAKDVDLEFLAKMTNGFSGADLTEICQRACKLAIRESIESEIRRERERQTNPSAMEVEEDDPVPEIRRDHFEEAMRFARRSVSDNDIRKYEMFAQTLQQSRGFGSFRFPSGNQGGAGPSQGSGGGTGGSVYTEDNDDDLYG
NS3 helicase cf – HCV NS3 helicase inhibition, confirmation assay; shares compounds with NS3 helicase inh; NS3 helicase DNA unwinding, Cy5 molecular beacon fluorescence; inhibition, % at 10.9 µM; 31% of 1,600 active;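 active means inhibition above the mean of all tested compounds plus 3 SD, cutoff set per campaign, cut at about 36% in these data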
FID counter trip – displaces DNA intercalator in HCV helicase counter-screen; shares compounds with NS3 helicase inh; DNA fluorescent intercalator displacement, fluorescence; inhibition, % at 7.9 µM; 4% of 1,600 active; AID 1945; in the data active means inhibition above about 37%;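 further: higher means more displacement of ethidium bromide from the DNA hairpin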
FID counter DR – counter-screen for HCV NS3 helicase inhibitors: DNA intercalator displacement dose response; IC50, µM; shares compounds with NS3 helicase inh; fluorescent intercalator displacement from DNA, fluorescence; AID 2172; 120 tested, under 10 active; call rule not given here
Hits are given with their value; n = inactive; x = not tested or not shown. Sampled rows, rich in hits. Any-hit rate of the full collection: about 4.5%.

SMILES	M18AAP inhibitor	CHOP inhibitor	XBP1 UPR activ	CHOP UPR activ	NS3 helicase inh	p97 ATPase inh	NS3 helicase cf	FID counter trip	others
Cc1cc(C)c2c(c1)NC(C(=O)O)C1CC=CC21 (configuration not stated)	n	x	n	n	44	x	98	n	FID counter DR=n
CCCCOc1ccc(C(=O)Nc2ccc(S(=O)(=O)Nc3onc(C)c3C)cc2)cc1	n	x	n	n	40.5	x	53.8	n
CN(C)/C=C1\C(=O)N(c2ccc([N+](=O)[O-])cc2)N=C1c1ccccc1	n	n	n	n	40	n	53	n
CCCc1nc2sc3ccccc3c(=O)c2c(=O)n1Cc1ccco1	n	n	x	x	46	n	n	n
COc1cc(/C=N\NC(=O)c2ccc(C)nc2)ccc1OC(=O)c1cccc(F)c1	n	x	n	n	n	x	x	x
Cc1nn(Cc2ccc(Cl)cc2)c(C)c1NC(=O)c1noc2c1CCc1ccccc1-2	n	n	n	n	57.3	n	n	n
CCOC(=O)c1oc2cc(C)cc(C)c2c1C	n	n	n	n	n	n	x	x
O=C(O)/C(=C\c1ccco1)NC(=O)c1cccc2ccccc12	n	n	n	n	53.2	n	n	n
CCC(Oc1ccccc1)C(=O)N1CCN(S(=O)(=O)c2ccccc2)CC1 (configuration not stated)	x	x	n	n	x	x	x	x
CC(C)CN(C(=O)CSc1nc2ccccc2c(=O)n1C)C1CCS(=O)(=O)C1 (configuration not stated)	x	x	n	n	x	x	x	x
CN(Cc1ccc(Cl)cc1)C(=O)CNC(=O)C12CC3CC(CC(C3)C1)C2	x	x	n	n	x	x	x	x
CC(C)(C)OC(=O)N1CCC(CNC(=O)c2ccc(F)cc2F)CC1	n	n	n	n	41	n	n	n
Cc1ccc(/C=C/C(=O)c2ccccc(=O)c2O)c(C)c1	n	77	n	n	38	n	77	n	FID counter DR=n
Cc1cc(-c2csc(NC(=O)c3ccc(S(=O)(=O)N(C)C)cc3)n2)c(C)n1-c1ccccc1	n	n	n	n	66	n	n	n
O=C(NCCCN1CCCC1=O)c1cccc(S(=O)(=O)N2CCCCC2)c1	x	x	n	n	x	x	x	x
COc1ccc(OCC(=O)N/N=C/C(C)=C/c2ccco2)c(Br)c1	n	x	n	n	45	x	n	n
COc1ccc(OC)c(NC(=O)CSc2nc3n[nH]c(C)c3c(=N)n2-c2cccc(Cl)c2C)c1	n	x	n	n	n	x	x	x
COc1nc(-c2ccc(C)cc2)ccc1-c1noc(-c2ccco2)n1	n	x	n	n	40	n	n	n
NS(=O)(=O)c1ccc2nc(NC(=O)c3ccc4ncsc4c3)sc2c1	n	x	n	n	43.6	x	42.3	n	FID counter DR=n
O=C(/C=C/c1ccco1)N(Cc1ccc(Cl)cc1)C1CCS(=O)(=O)C1 (configuration not stated)	n	n	n	n	42.1	n	n	n
Cc1ccc(-c2cc(-c3ccco3)c3c(N)c(C(=O)NN)oc3n2)cc1	n	n	n	n	42	n	n	n
CCOc1cc(/C=C2\SC(=O)N=C2N)ccc1O	n	n	n	n	n	n	x	x
S=C1NCCC12C(=S)Nc1ccccc12 (configuration not stated)	x	x	n	n	x	x	x	x
CCOC(=O)c1sc(NC(=O)CCN2C(=O)C3CCCCC3C2=O)cc1C (configuration not stated)	x	x	n	n	x	x	x	x
COCCCN1C(=O)C(=O)/C(=C(/O)c2ccc(S(=O)(=O)N3CCCCC3)cc2)C1c1ccc(F)cc1 (configuration not stated)	n	x	n	n	44	x	n	n
SMILES	M18AAP inhibitor	CHOP inhibitor	XBP1 UPR activ	CHOP UPR activ	NS3 helicase inh	p97 ATPase inh	NS3 helicase cf	FID counter trip	others
CCOc1ccc2[nH]c(=O)c(CN(Cc3nnnn3Cc3ccco3)C3CCCCC3)cc2c1	n	n	n	n	65	n	n	n
O=c1[nH]nc(Cc2ccc(Cl)cc2)c2ccccc12	n	n	n	n	n	n	x	x
CCOC(=O)c1cnc(-c2ccccc2)nc1N1CCOCC1	n	n	n	n	49	n	n	n
O=C(c1cnc(Cl)c(Cl)c1)N1CCC(Cc2ccccc2)CC1	n	n	n	n	37	n	n	n
Oc1c(Br)cc(Cl)cc1C=Nc1ccc(N2CCOCC2)cc1	n	n	n	n	43	n	n	n
C=CCNC(=O)c1ccccc1NC(=O)C1CC(=O)N(C(C)C)C1 (configuration not stated)	n	x	n	n	n	x	x	x
CCN(C(=O)CSc1ncccn1)C1CCS(=O)(=O)C1 (configuration not stated)	n	x	n	n	n	x	x	x
CCOC(=O)C(=CNc1cc(C)ccc1[N+](=O)[O-])C(=O)OCC	n	n	n	n	n	n	x	x
CC(C)CC(NC(=O)C1CCC(C)CC1)C(=O)Nc1ccc2c(c1)OCCO2 (configuration not stated)	n	n	n	n	n	n	x	x
O=C(CN1CCN(CC(=O)Nc2cccc(F)c2)CC1)Nc1ccc(-c2ccccc2)cc1	n	x	n	n	n	x	x	x
COCCn1c(=NC(=O)c2ccc3c(c2)OCCO3)sc2cc(S(N)(=O)=O)ccc21	n	n	n	n	n	n	x	x
CC(=O)c1sc(NC(=O)c2ccccc2F)nc1-c1ccccc1	n	n	n	n	n	n	x	x
O=C(CCN1C(=O)/C(=C\c2ccccc2Cl)SC1=S)Nc1cccnc1	n	x	n	n	n	x	x	x
CCOC(=O)C1(Cc2cccc(Cl)c2)CCCN(C(=O)CCN2CCCC2=O)C1 (configuration not stated)	n	x	n	n	65	x	n	n
COC(=O)c1ccc(-n2c(C)cc(/C=N/Nc3nc(C)cc(=O)[nH]3)c2C)cc1	n	n	n	n	38	n	n	n
Cc1c(NC(=O)COC(=O)c2ccccc2Cl)c(=O)n(-c2ccccc2)n1C	n	n	n	n	108	n	n	n
O=C1OC(/C=C/c2ccc(Cl)cc2)=NC/1=C/c1ccco1	n	n	n	n	41	n	n	n
CCC(C)[C@H](NC(=O)[C@@H]1CSC2c3ccccc3C(=O)N21)C(=O)NCc1ccncc1 (some centres not stated)	n	x	n	n	n	x	x	x
Cc1cccc(C(=O)OCC(=O)Nc2c(C)n(C)n(-c3ccccc3)c2=O)c1O	x	x	n	n	x	x	x	x
